Results on 6 compounds are retold here after ChEMBL document CHEMBL1131324 (J Med Chem, 1998).

Test [1] concerns the target 5-hydroxytryptamine receptor 1D (Homo sapiens, UniProt P28221). Briefly: Binding affinity for human 5-hydroxytryptamine 1D receptor.
The target of test [2] is 5-hydroxytryptamine receptor 2A (Homo sapiens, UniProt P28223). Briefly: Binding affinity for human 5-hydroxytryptamine 2A receptor. In short, it runs like this:
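Human cloned receptor expressed in HEK 293 cells; displacement of [³H]ketanserin in 50 mM Tris-HCl (pH 7.7 at 25 °C). Test compound over a concentration range, 30-45 min at 37 °C; filtration with ice-cold buffer wash, bound label by scintillation counting; pKi reported as mean (SEM, n) or individual values where n = 2.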

Test [3] concerns the target T1, 5-hydroxytryptamine receptor 1B (Homo sapiens, UniProt P28222). The experiment in a line: Effect of compound on [35S]GTP-gamma-S, radioligand binding CHO cells expressing human 5-hydroxytryptamine 1B receptor. The class given is functional, cell-based. For orientation: GTPγS resists hydrolysis and so accumulates on activated G proteins.
For test [4], the target named is T1, 5-hydroxytryptamine receptor 1B. Briefly: Binding affinity for human 5-hydroxytryptamine 1B receptor.

Chain of 5-hydroxytryptamine receptor 2A (P28223 whole entry): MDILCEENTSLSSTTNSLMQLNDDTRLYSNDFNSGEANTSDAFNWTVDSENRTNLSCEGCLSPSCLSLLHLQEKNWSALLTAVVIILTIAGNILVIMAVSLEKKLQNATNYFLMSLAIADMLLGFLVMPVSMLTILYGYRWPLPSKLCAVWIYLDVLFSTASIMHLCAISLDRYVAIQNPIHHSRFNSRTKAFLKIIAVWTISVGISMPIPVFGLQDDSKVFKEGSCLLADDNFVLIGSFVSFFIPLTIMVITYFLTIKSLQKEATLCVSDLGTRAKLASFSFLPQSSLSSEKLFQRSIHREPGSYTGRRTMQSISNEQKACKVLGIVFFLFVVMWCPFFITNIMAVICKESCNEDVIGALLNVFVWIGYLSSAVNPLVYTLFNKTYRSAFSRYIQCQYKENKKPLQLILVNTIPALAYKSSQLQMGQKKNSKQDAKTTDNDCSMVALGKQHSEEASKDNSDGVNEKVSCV
T1 sequence (P28222 whole entry): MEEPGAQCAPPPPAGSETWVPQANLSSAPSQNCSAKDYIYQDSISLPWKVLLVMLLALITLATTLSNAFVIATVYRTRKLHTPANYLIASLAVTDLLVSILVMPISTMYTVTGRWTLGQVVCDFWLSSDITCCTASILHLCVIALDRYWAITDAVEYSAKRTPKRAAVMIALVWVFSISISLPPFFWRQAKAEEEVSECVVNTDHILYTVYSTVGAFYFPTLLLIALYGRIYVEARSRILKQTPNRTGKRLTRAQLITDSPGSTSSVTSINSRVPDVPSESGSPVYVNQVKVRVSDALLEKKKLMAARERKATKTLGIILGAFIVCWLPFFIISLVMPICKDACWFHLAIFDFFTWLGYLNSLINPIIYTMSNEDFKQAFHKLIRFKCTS
Chain of 5-hydroxytryptamine receptor 1D (P28221 whole entry): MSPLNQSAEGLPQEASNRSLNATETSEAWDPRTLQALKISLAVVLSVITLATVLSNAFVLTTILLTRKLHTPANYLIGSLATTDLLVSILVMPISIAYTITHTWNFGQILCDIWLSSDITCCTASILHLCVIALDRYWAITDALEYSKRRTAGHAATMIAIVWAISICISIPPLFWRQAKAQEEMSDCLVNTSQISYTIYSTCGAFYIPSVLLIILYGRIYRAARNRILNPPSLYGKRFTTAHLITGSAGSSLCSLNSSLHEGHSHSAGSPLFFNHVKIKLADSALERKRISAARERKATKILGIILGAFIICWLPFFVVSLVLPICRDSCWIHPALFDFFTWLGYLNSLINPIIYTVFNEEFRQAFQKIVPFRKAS

`Cc1nc(-c2ccc(-c3ccc(C(=O)Nc4cc5c(c(OCCN(C)C)c4)OCC5)cc3)c(C)c2)no1`: the values for the Ki in test [1], in test [2] and in test [4] were 25.1 nM, 50.1 nM and 1.58 nM, respectively. In test [3], this compound gave a [35S]GTPγS binding stimulation of 207%.
In the same order, the values of `Cc1nc(-c2ccc(-c3ccc(C(=O)Nc4ccc5c(c4)N(CCN(C)C)CCO5)cc3)c(C)c2)no1` are 20 nM, 3.98 nM, 2.51 nM and 91%.
Take `Cc1cc(C(=O)Nc2ccc(C)c(N3CCN(C)CC3)c2)ccc1Br`: the Ki in test [1] is 39.8 nM; in test [2], 126 nM; in test [4] it was 12.6 nM.
The like results for `Cc1cc(C(=O)Nc2cccc(N3CCN(C)CC3)c2)ccc1Br` were, in that order, 200 nM, 316 nM and 126 nM.
`COc1ccc(NC(=O)c2ccc(-c3ccc(-c4noc(C)n4)cc3C)cc2)cc1OCCN(C)C` gave a Ki in test [1] of 31.6 nM. This compound also gave a [35S]GTPγS binding stimulation in test [3] of 139%.
On to `COc1ccc(NC(=O)c2ccc(Br)c(C)c2)cc1N1CCN(C)CC1`, for which the results for the Ki in test [1], in test [2] and in test [4] were 12.6 nM, 200 nM and 6.31 nM, respectively.

Broadly, the Ki is a measure of affinity in units of concentration, obtained from inhibition or displacement. Low readings indicate higher affinity, high ones lower affinity.
